Results on 19 compounds are retold here after ChEMBL document CHEMBL4619701, “Neutral analogs of the heat shock protein 70 (Hsp70) inhibitor, JG-98” (Bioorg Med Chem Lett, 2020).

Data set [1] relates to PC-3. In words: Antiproliferative activity against human PC3 cells assessed as cell growth inhibition. It is filed as functional, cell-based.
Data set [2] deals with CWR22R. In words: Antiproliferative activity against human 22Rv1 cells assessed as cell growth inhibition. It is filed as functional, cell-based.
For data set [3], the system named is MCF7. The experiment in a line: Antiproliferative activity against human MCF7 cells assessed as cell growth inhibition. It is filed as functional, cell-based.
The nature of data set [4]: Inhibition of HSP70 in human 22Rv1 cells assessed as induction of heat shock response by measuring HSP90 level at 0.3 to 5 uM measured after 24 hrs by Western blot analysis. It is filed as cell-based. The conditions noted are these: cwr22r. Summed up: (§1)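 22Rv1 cells were treated for 24 h at the indicated concentrations, then lysed and analysed by western blot for the named protein. Blots are representative of at least two independent experiments. Quantifications are averages of at least two independent experiments, with error bars as S.E.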

In data set [5] the test system is MCF7. In words: Potency index, ratio of JG-98 IC50 to compound IC50 for human MCF7 cells. It is filed as functional.
Data set [6] has as its system CWR22R. In words: Inhibition of HSP70 in human 22Rv1 cells assessed as reduction in HuR protein level at 0.3 to 5 uM measured after 24 hrs by Western blot analysis. It is filed as cell-based. Summed up: as §1
Data set [7] can be described thus: Inhibition of HSP70 in human 22Rv1 cells assessed as induction of heat shock response by measuring HSP72 level measured after 24 hrs by Western blot analysis. The following applies: cwr22r. It is filed as cell-based. Summed up:
as §1

Data set [8] concerns CWR22R. The experiment in a line: Inhibition of HSP70 in human 22Rv1 cells assessed as reduction in Akt-1 protein level at 0.3 to 5 uM measured after 24 hrs by Western blot analysis. It is filed as cell-based. The procedure, abridged:
as §1

The subject of data set [9] is PC-3. The experiment in a line: Potency index, ratio of JG-98 IC50 to compound IC50 for human PC3 cells. It is filed as functional.
The test system of data set [10] is CWR22R. In words: Inhibition of HSP70 in human 22Rv1 cells assessed as reduction in CDK4 protein level at 0.3 to 5 uM measured after 24 hrs by Western blot analysis. It is filed as cell-based. The procedure, abridged:
as §1

Data set [11] deals with CWR22R. The experiment in a line: Inhibition of HSP70 in human 22Rv1 cells assessed as reduction in c-Raf1 protein level at 0.3 to 5 uM measured after 24 hrs by Western blot analysis. It is filed as cell-based. Summed up:
as §1

Data set [12] concerns CWR22R. The experiment in a line: Potency index, ratio of JG-98 IC50 to compound IC50 for human 22Rv1 cells. It is filed as functional.

Take `c1ccc(Nc2nc(-c3nc4ccccc4s3)cs2)nc1`: the IC50 was 6700 nM in the data set on PC-3 [1], 3200 nM in the data set with CWR22R [2] and 3600 nM with MCF7 [3].
For `CCn1c(=O)/c(=C2\Sc3ccc(OC)cc3N2C)s/c1=C\c1ccncc1Nc1ccccc1F` the same measures were 100 nM, 190 nM and 130 nM.
For `CCn1c(=O)/c(=C2\Sc3ccc(C)cc3N2C)s/c1=C\c1ccncc1Nc1ccccc1C` the same measures were 330 nM, 480 nM and 400 nM.
For `COc1ccc(Cl)c(Nc2cccc(-c3nc4ccccc4s3)c2)c1`, the IC50 in the data set with PC-3 [1] was 2200 nM; in the data set with CWR22R [2], 2100 nM; with MCF7 [3] it was 710 nM.
On to `CCn1c(=O)/c(=C2\Sc3cc(F)ccc3N2C)s/c1=C\c1ccncc1Nc1ccccc1Cl`, for which the IC50 with PC-3 [1] was 1200 nM; in the data set with CWR22R [2] it was 490 nM; in the data set with MCF7 [3], 1300 nM.
The corresponding values for `CCn1c(=O)/c(=C2\Sc3ccccc3N2C)s/c1=C\c1ccncc1Nc1ccccc1Cl` are 780 nM, 460 nM and 750 nM.
Consider `CCc1ccc2c(c1)S/C(=c1/s/c(=C\c3ccncc3Nc3ccccc3F)n(CC)c1=O)N2C`, for which the IC50 with PC-3 [1] came to 2200 nM; in the data set on CWR22R [2] it was 1200 nM; with MCF7 [3], 1200 nM.
As for `CCn1c(=O)/c(=C2\Sc3cc(F)ccc3N2C)s/c1=C\c1ccncc1Nc1ccccc1F`, the figures for the IC50 in the data set on PC-3 [1], with CWR22R [2] and in the data set with MCF7 [3] were 260 nM, 150 nM and 230 nM, respectively.
With `CCn1c(=O)/c(=C2\Sc3ccc(OC)cc3N2C)s/c1=C\c1ccncc1Nc1ccccc1C`, the values for the IC50 in the data set with PC-3 [1], in the data set on CWR22R [2] and in the data set on MCF7 [3] were 370 nM, 410 nM and 420 nM, respectively.
The corresponding values for `CCn1c(=O)/c(=C2\Sc3ccc(OC)cc3N2C)s/c1=C\c1ccncc1Nc1ccccc1Cl` are 760 nM, 500 nM and 710 nM.
For `c1ccc(Nc2cccc(-c3nc4ccccc4s3)c2)nc1` the same measures were 4800 nM, 13000 nM and 13000 nM.
For the compound `CCn1c(=O)/c(=C2\Sc3ccc(C)cc3N2C)s/c1=C\c1ccncc1Nc1ccccc1Cl`, the IC50 in the data set with PC-3 [1] is 500 nM; in the data set on CWR22R [2], 350 nM; with MCF7 [3] it was 650 nM.
For `CCn1c(=O)/c(=C2\Sc3ccccc3N2C)s/c1=C\c1ccncc1Nc1cc(C)ccc1C` the same measures were 2000 nM, 1800 nM and 1700 nM.
The corresponding values for `CCn1c(=O)/c(=C2\Sc3ccccc3N2C)s/c1=C\c1ccncc1Nc1ccccc1F` are 360 nM, 300 nM and 330 nM.
For `CCn1c(=O)/c(=C2\Sc3ccccc3N2C)s/c1=C\c1ccncc1Nc1cc(F)ccc1F`, the IC50 in the data set on PC-3 [1] turned out to be 1200 nM; in the data set on CWR22R [2] it was 1100 nM; in the data set with MCF7 [3], 1500 nM.
The corresponding values for `c1ccc(Nc2nc(-c3nc4ccccc4s3)cs2)cc1` are 5500 nM, 6900 nM and 7600 nM.
As for `CCn1c(=O)/c(=C2\Sc3ccccc3N2C)s/c1=C\c1ccncc1Nc1ccccc1C`, the concentration for half-maximal inhibition (IC50) with PC-3 [1] stood at 1200 nM; with CWR22R [2], 470 nM; in the data set on MCF7 [3], 990 nM.
With `CCn1c(=O)/c(=C2\Sc3cc(F)ccc3N2C)s/c1=C\c1ccncc1Nc1ccccc1C`, the IC50 was determined as 2300 nM in the data set with PC-3 [1], 2300 nM in the data set on CWR22R [2] and 1300 nM with MCF7 [3].
`CCn1c(=O)/c(=C2\Sc3ccc(C)cc3N2C)s/c1=C\c1ccncc1Nc1ccccc1F`: the “inhibition (INH)” value in data set [4] and in data set [7] was “Not Active” in each case. In addition, the IC50 in the data set with PC-3 [1] came out at 70 nM; in the data set with CWR22R [2], 150 nM; in the data set with MCF7 [3], 100 nM. For the same compound, the “Ratio IC50” value in the data set with MCF7 [5], with PC-3 [9] and in the data set with CWR22R [12] was 7 - 10 each time. Further, the inhibition in the data set with CWR22R [6], in the data set on CWR22R [8], in the data set with CWR22R [10] and in the data set on CWR22R [11] was 50% in each case.
